This note sets out measurements from ChEMBL document CHEMBL1134287, “Design and pharmacological activity of phosphinic acid based NAALADase inhibitors” (J Med Chem, 2001).

The target in this test is Glutamate carboxypeptidase 2 (Rattus norvegicus, UniProt P70627). The test can be described thus: Inhibitory concentration against rat brain NAALADase (Folate hydrolase). The essentials: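 IC50 values were determined by a method described elsewhere, from two to four independent determinations each. The values refer to racemic material.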
Sequence of Glutamate carboxypeptidase 2 (P70627 whole entry): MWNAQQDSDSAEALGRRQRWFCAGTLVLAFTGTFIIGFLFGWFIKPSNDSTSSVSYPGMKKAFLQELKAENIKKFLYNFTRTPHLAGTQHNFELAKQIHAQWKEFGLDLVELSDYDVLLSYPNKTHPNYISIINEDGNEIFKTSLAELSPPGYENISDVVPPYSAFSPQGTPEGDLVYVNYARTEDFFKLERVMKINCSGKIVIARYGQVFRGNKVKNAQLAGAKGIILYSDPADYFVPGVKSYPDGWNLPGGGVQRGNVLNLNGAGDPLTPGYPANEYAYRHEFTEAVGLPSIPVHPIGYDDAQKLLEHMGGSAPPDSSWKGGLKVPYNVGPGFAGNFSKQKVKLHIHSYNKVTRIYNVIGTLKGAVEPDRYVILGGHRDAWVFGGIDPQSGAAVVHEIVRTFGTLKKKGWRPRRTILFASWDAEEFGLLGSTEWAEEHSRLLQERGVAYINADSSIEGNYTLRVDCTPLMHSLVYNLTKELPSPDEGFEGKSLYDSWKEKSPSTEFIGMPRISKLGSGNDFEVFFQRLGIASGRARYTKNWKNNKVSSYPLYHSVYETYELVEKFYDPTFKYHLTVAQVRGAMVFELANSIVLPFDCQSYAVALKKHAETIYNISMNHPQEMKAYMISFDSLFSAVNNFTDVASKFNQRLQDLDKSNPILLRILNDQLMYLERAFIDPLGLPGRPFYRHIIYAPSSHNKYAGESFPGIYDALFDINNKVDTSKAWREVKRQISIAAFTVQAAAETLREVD

Consider `Nc1cccc(CP(=O)(O)CC(CCC(=O)O)C(=O)O)c1` (stereo not given), for which half-maximal inhibition (IC50) required 143 nM. This counts as sub-micromolar.
On to `O=C(O)C(CCC1N=NN=N1)CP(=O)(O)O` (stereo not given), for which half-maximal inhibition (IC50) was put at 175 nM.
As to `CC(CP(=O)(O)CC(CCC(=O)O)C(=O)O)C(=O)O` (stereo not given), half-maximal inhibition (IC50) was put at 1.5 nM.
With `O=C(O)C(CCc1ccccc1)CP(=O)(O)O` (stereo not given), the IC50 (as a rule, the concentration that inhibits the measured activity by half) amounted to 199 nM.
For the compound `O=C(O)CCC(CP(=O)(O)CC(Cc1ccccc1)C(=O)O)C(=O)O` (stereo not given), inhibition was half-maximal at 2 nM (IC50).
As for `O=C(O)CCC(CP(=O)(O)C(O)c1ccncc1)C(=O)O` (stereo not given), the IC50 came out at 10 nM. This IC50 lies about 5-fold higher than the previous one.
The same measure for `O=C(O)CCC(CP(=O)(O)CNCc1ccccc1)C(=O)O` (stereo not given): 59 nM.
The same measure for `O=C(O)C(Cc1cccc(O)c1)CP(=O)(O)O` (stereo not given): 508 nM; for `O=C(O)CCC(CP(=O)(O)Cc1c(F)c(F)c(F)c(F)c1F)C(=O)O` (stereo not given): 82 nM; for `O=C(O)CCC(CP(=O)(O)Cc1cc(F)cc(F)c1)C(=O)O` (stereo not given): 49 nM.
`O=C(O)CCC(CP(=O)(O)Cc1ccccc1)C(=O)O` (stereo not given) came in with an IC50 of 53 nM. This IC50 and that of the compound before are within 1.5-fold of each other.
The figure for `COc1ccc(NCP(=O)(O)CC(CCC(=O)O)C(=O)O)cc1` (stereo not given) is 3 nM; for `O=C(O)CCC(CP(=O)(O)Cc1cc(C(F)(F)F)cc(C(F)(F)F)c1)C(=O)O` (stereo not given) it is 55 nM.
The same measure for `O=C(O)CCC(CP(=O)(O)CCc1ccccc1)C(=O)O` (stereo not given): 149 nM; for `O=C(O)CCC(CP(=O)(O)Cc1ccccc1F)C(=O)O` (stereo not given): 156 nM.
The figure for `CCCP(=O)(O)CC(CCC(=O)O)C(=O)O` (stereo not given) is 360 nM; for `O=C(O)CCC(CP(=O)(O)CC(CCC(=O)O)C(=O)O)C(=O)O` (stereo not given) it is 0.5 nM; for `O=C(O)CC(CP(=O)(O)O)C(=O)O` (stereo not given) it is 2200 nM.
In turn, `O=C(O)C(Cc1ccccc1)CP(=O)(O)O` (stereo not given) had an IC50 of 548 nM. This IC50 is about 4-fold lower than that of the compound before.
Regarding `O=C(O)CCC(CP(=O)(O)c1ccccc1)C(=O)O` (stereo not given), inhibition was half-maximal at 2930 nM (IC50).
The same measure for `Cc1ccc(CP(=O)(O)CC(CCC(=O)O)C(=O)O)cc1` (stereo not given): 68 nM.
As for `O=C(O)CCCC(CP(=O)(O)O)C(=O)O` (stereo not given), the IC50 came out at 185 nM.
The same measure for `N#CCCC(CP(=O)(O)O)C(=O)O` (stereo not given): 335 nM; for `CC(CP(=O)(O)CC(CCC(=O)O)C(=O)O)C(=O)OCc1ccccc1` (stereo not given): 95 nM; for `O=C(O)CCC(CP(=O)(O)C(O)c1cccc(F)c1)C(=O)O` (stereo not given): 16 nM.
